# Source: PubChem
# Most compounds without a hit are left out; they make up all but 1.1% or so of the library.
# SR-BI HDL uptake: inhibitors of SR-BI mediated HDL lipid uptake, primary screen, ldlA[mSR-BI] cells, fluorescence, single point. ldlA[mSR-BI] CHO cells, DiI-HDL uptake fluorescence, 3 h. Scavenger receptor class B member 1 (Mus musculus), Q61009. hit rate 0.96% among 320,000. inhibition, % at 12.5 µM;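 active = mean replicate inhibition of at least 70% and a set share of replicates each scoring 70 or more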
# CDK5 p35 inh: inhibitors of human CDK5/p35 kinase, primary screen, biochemical, single concentration; Cyclin-dependent kinase 5 (Homo sapiens) + Cyclin-dependent kinase 5 activator 1 (Homo …; Recombinant CDK5/p35, ADP-Glo luminescence, 60 min; inhibition, % at 10 µM; hit rate 0.01% among 330,000; AID 488839, 2010;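 active = highest replicate inhibition of at least 50% and at least 75% of replicates reaching 50%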
# GSK3 alpha inh: blockers of GSK3A enzyme activity – biochemical, luminescence, cell-free homogeneous, HTS, primary screen; inhibition, % at 10 µM; Glycogen synthase kinase-3 alpha (Homo sapiens), P49840; hit rate 0.1% among 320,000; GSK-3 alpha kinase, ADP-Glo luminescence, 60 min;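 active = more than half of replicates show inhibition above 20%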;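 note: GST-tagged GSK-3 alpha with peptide substrate and 25 µM ATP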
# Target sequence (P49840 whole entry, looked up): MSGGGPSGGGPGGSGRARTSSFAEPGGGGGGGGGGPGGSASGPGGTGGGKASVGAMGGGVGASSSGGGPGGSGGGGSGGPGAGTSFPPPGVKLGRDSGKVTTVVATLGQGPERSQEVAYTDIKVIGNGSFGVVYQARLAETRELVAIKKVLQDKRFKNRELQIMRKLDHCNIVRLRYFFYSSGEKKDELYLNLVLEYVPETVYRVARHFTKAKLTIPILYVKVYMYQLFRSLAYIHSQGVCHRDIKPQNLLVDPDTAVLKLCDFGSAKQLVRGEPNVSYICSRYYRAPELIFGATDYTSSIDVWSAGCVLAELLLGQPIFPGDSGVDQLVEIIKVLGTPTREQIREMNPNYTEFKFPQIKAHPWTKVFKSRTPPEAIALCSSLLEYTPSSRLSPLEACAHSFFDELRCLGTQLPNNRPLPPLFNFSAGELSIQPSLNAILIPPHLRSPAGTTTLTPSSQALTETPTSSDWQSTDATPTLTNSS
# GSK3beta inhib: human GSK3beta kinase inhibitors, primary screen, biochemical, cell-free homogeneous, HTS; Glycogen synthase kinase-3 beta (Homo sapiens), P49841; GST-GSK3beta kinase, ADP-Glo luminescence, 60 min; active compounds read low; activity score (negative = inhibition), % at 10 µM; hit rate 0.038% among 300,000; AID 2097, 2009;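 active = more than half of replicate wells score below -50%, meaning over 50% inhibition versus plate controls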
#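 test system = GST-tagged human GSK3beta kinase, cell-free | reagent = 25 µM ATP with peptide substrate | dosing = one dose of 10 µM per compound | schedule = 60 min reaction, RT | detection = luminescent ADP-Glo measurement of ADP formed | control set = DMSO neutral wells and GW8510 at 20 µM as positive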
# SR-BI DiI-HDL act: activators of SR-BI mediated DiI-HDL uptake, primary screen, ldlA[mSR-BI] CHO cells, DiI fluorescence. hit rate 0.096% among 320,000. 3 h; 100 = double the neutral-control signal. AID 504775, 2011. activation, % at 12.5 µM;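 active = mean replicate activation of at least 60% and every replicate at or above 60%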
#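 Test system: SR-BI-overexpressing, LDLR-lacking CHO cells. Measured by: DiI fluorescence, bottom read. Medium: Ham's F12 with 0.5% BSA, HEPES 25 mM, pH 7.4. Timing: 3 h uptake period with compound, 37 °C.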
# Numbers stand for hits; . = inactive; / = not tested or not shown.
SMILES,SR-BI HDL uptake,CDK5 p35 inh,GSK3 alpha inh,GSK3beta inhib,SR-BI DiI-HDL act
Cc1ccc(NC(=O)CCNS(=O)(=O)c2ccc3[nH]c(=O)oc3c2)cc1N(C)C,.,.,.,.,.
CCOC(=O)COc1cnc2ccccc2n1,.,.,/,.,.
CN(CCOc1ccc(Cl)cc1)C(=O)c1cc(S(=O)(=O)N2CCOCC2)ccc1N1CCCC1,.,.,.,/,.
C[C@@]12C(=O)N(c3ccc(Br)cc3)C(=O)N1[C@@H]1c3ccccc3OC[C@@H]1[C@H]2c1ccccc1,.,.,.,/,.
S=C(Nc1ccc(Cl)cc1)Nc1cccc2cnccc12,.,.,.,.,.
CCc1ccc(OCc2cccc(C(=O)N/N=C\c3cnn(C)c3C)c2)cc1,92,.,/,.,.
CCn1c(SCC(=O)N2CCCC2=O)nnc1-c1cccs1,.,.,.,/,96
CCOC(=O)c1ccc(NC(=O)c2ccc(OC(C)C)c(OC)c2)cc1,92,.,.,.,.
Cc1[nH]n(-c2ccccc2)c(=O)c1N=Nc1ccccc1O,119.0,.,/,.,.
COc1ccc(Nc2nc(N)c([N+](=O)[O-])c(NCc3ccccc3)n2)cc1,.,.,.,.,.
COc1cccc(/C=N/NC(=O)CNC(=O)c2ccc3c(c2)OCCO3)c1O,.,.,.,.,.
C[C@]12C(=O)N(c3ccc(Br)cc3)C(=O)N1[C@@H]1c3ccccc3OC[C@@H]1[C@H]2c1ccccc1,75,.,.,.,.
CC1CC(C)CN(S(=O)(=O)c2ccc3c(c2)oc(=O)n3CC(=O)NCCCOC(C)C)C1 (configuration not stated),.,.,.,.,.
Cc1ccc(-n2nc(C)cc2NC(=O)CC#N)cc1,.,.,.,.,.
CC1(C)Cc2ccccc2C(/C(C#N)=N/O)=N1,.,.,.,.,.
O=C1NC(=Nc2ccc(Cl)cc2)/C(=C/c2ccco2)S1,82,.,.,.,.
CC1CCCC(NC(=O)CCNS(=O)(=O)c2ccc(Br)cc2)C1C (configuration not stated),.,.,.,.,.
CC1(c2nnc(-c3cccc(Cl)c3)o2)CC(c2ccc(Br)cc2)=NO1 (configuration not stated),.,.,.,.,.
Cc1ccc(S(=O)(=O)Nc2ccccc2N=Cc2c(F)c(F)c(F)c(F)c2F)cc1,92,.,/,/,.
O=C(NC1CCCC1)C(c1cccnc1)N(C(=O)c1ccco1)c1ccc(F)cc1 (configuration not stated),/,.,.,.,/
N#Cc1ccc(OCC(=O)NNC(=S)NC2CCCCC2)cc1,.,.,.,/,.
Nc1ncc(-c2ccccc2)c(-c2ccc(O)cc2O)n1,.,.,60,.,.
CC(C)c1nc2c(c(=O)c3ccccc3n2C)c(=O)n1CCc1ccccc1,/,/,.,.,/
CCCc1cc(N2CCCC2)n2nc(C)c(-c3ccccc3)c2n1,78,.,.,.,.
CCOC(=O)C1CCN(CC(O)COCc2ccc3c(c2)OCO3)CC1 (configuration not stated),.,.,.,.,.
SMILES,SR-BI HDL uptake,CDK5 p35 inh,GSK3 alpha inh,GSK3beta inhib,SR-BI DiI-HDL act
CCCN1C(=O)/C(=C\C=C2/C=CN(CC)c3ccccc32)SC1=S,146,.,.,.,.
O=c1[nH]cnc2c1ncn2-c1ccc(N(CCO)CCO)cc1,.,.,/,/,.
COc1ccc(C2CC(c3cccc(Cl)c3)=NN2c2ccc(S(N)(=O)=O)cc2)cc1 (configuration not stated),77,.,/,/,.
Cn1nnnc1SCCNC(=O)C1CCC(=O)N(Cc2ccc(Cl)cc2)C1 (configuration not stated),.,.,.,.,.
COc1cc(OC)cc(-c2sc3ccc(OC)cc3c2C#CCCO)c1,76,.,.,/,.
COc1cc(OC)c(OC)cc1/C=N/NC(=O)c1cc(-c2cccn2C)n[nH]1,.,.,.,.,.
CCC(C)(C)C1CCC(NC(=O)c2ccc(S(=O)(=O)N3CCOCC3)cc2)CC1 (configuration not stated),.,.,.,/,66.6
Cc1c(C(=O)Nc2ccc(F)c(F)c2)oc2ccc(S(=O)(=O)N3CCCCC3)cc12,75,.,.,.,.
COc1ccc(C(=O)NNC(=O)c2ccccn2)cc1,.,55,.,.,.
O=C(c1ccsc1)N1CCCC(N2CCN(c3ccccc3F)CC2)C1 (configuration not stated),.,.,.,.,.
CCN(CC)S(=O)(=O)c1cccc(NC(=O)/C=C/c2ccc([N+](=O)[O-])cc2)c1,76,.,.,.,.
COC(=O)c1cc(C(=O)Nc2nc3ccccc3[nH]2)cc([N+](=O)[O-])c1,80,.,.,.,.
C/C(=N\NC(=O)c1ccc(C)cc1)c1c(C)[nH]n(-c2ccccc2)c1=O,124.6,.,.,.,.
O=[N+]([O-])c1ccccc1C=NNc1ccccc1,/,.,/,/,/
Cc1ccc(NC(=O)c2cc3cccc([N+](=O)[O-])c3[nH]2)cc1,79,.,.,.,.
O=C1CC(SC(=Nc2ccccc2)Nc2ccccc2)C(=O)N1c1ccc(Cl)c(Cl)c1 (configuration not stated),.,.,.,.,.
CC(C)CN(C(=O)COC(=O)c1c2c(nc3ccccc13)CCC2)c1c(N)n(Cc2ccccc2)c(=O)[nH]c1=O,72,.,.,.,.
CC(=O)C(Cc1ccccc1)NC(=O)CN1c2cccc3cccc(c23)S1(=O)=O (configuration not stated),.,.,.,/,.
CC1=NOC(=O)/C1=C\c1ccc(-c2ccc(Cl)cc2Cl)o1,129,.,/,.,.
O=C(Nc1ccc(Cl)cc1)[C@@H]1[C@@H]2C(=O)N(c3cccc(F)c3)C(=O)[C@@H]2[C@H]2C=CC=NN21,.,.,.,.,.
COCCn1nnnc1C(c1cccs1)N1CCN(c2ccccc2)CC1 (configuration not stated),83,.,.,.,.
Cc1nn(-c2ccccc2)c2nc(C(F)F)cc(C(F)F)c12,.,.,.,/,.
COc1ccc(-c2oc(=O)c3cc(OC)c(OC)cc3c2C#CCCCO)cc1,78.2,.,.,/,.
Cc1nc2cccc(C(=O)Oc3ccc([N+](=O)[O-])cc3)c2o1,.,.,.,.,.
Oc1ccccc1C=NNc1nc2ccccc2s1,101,.,/,/,.
O=C(Nc1ccc(Cl)cc1)[C@@H]1[C@@H]2C(=O)N(c3ccc4ccccc4c3)C(=O)[C@@H]2[C@H]2C=CC=NN21,76,.,.,.,.
COc1ccc(NC(=O)CCn2c(=O)c3cccn3c3ccccc32)c(OC)c1,74.9,/,.,.,.
O=C(CCN1C(=O)c2cccc3cccc(c23)C1=O)N1CCN(Cc2ccc3c(c2)OCO3)CC1,74.3,.,.,.,.
O=c1[nH]c(C2CCN(S(=O)(=O)c3ccc4c(c3)OCCO4)CC2)nc2c1nnn2Cc1ccc(F)cc1,.,.,.,.,94
